Positions of bridges follow the written chain, without caps; N, C: chain ends. Residues, ends and D or L forms follow the SMILES beside them.
molecular target: Sodium channel protein type 5 subunit alpha (Homo sapiens, UniProt Q14524); experiment: Inhibition of human Nav1.5 expressed in HEK293 cells assessed as inward peak current by ion-works quattro patch clamp electrophysiology method; format: cell-based; settings: not given
How it was run: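 Stable HEK293 line expressing human NaV1.5, recorded by population patch clamp on the IonWorks Quattro.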

Sequence of Sodium channel protein type 5 subunit alpha (Q14524 whole entry): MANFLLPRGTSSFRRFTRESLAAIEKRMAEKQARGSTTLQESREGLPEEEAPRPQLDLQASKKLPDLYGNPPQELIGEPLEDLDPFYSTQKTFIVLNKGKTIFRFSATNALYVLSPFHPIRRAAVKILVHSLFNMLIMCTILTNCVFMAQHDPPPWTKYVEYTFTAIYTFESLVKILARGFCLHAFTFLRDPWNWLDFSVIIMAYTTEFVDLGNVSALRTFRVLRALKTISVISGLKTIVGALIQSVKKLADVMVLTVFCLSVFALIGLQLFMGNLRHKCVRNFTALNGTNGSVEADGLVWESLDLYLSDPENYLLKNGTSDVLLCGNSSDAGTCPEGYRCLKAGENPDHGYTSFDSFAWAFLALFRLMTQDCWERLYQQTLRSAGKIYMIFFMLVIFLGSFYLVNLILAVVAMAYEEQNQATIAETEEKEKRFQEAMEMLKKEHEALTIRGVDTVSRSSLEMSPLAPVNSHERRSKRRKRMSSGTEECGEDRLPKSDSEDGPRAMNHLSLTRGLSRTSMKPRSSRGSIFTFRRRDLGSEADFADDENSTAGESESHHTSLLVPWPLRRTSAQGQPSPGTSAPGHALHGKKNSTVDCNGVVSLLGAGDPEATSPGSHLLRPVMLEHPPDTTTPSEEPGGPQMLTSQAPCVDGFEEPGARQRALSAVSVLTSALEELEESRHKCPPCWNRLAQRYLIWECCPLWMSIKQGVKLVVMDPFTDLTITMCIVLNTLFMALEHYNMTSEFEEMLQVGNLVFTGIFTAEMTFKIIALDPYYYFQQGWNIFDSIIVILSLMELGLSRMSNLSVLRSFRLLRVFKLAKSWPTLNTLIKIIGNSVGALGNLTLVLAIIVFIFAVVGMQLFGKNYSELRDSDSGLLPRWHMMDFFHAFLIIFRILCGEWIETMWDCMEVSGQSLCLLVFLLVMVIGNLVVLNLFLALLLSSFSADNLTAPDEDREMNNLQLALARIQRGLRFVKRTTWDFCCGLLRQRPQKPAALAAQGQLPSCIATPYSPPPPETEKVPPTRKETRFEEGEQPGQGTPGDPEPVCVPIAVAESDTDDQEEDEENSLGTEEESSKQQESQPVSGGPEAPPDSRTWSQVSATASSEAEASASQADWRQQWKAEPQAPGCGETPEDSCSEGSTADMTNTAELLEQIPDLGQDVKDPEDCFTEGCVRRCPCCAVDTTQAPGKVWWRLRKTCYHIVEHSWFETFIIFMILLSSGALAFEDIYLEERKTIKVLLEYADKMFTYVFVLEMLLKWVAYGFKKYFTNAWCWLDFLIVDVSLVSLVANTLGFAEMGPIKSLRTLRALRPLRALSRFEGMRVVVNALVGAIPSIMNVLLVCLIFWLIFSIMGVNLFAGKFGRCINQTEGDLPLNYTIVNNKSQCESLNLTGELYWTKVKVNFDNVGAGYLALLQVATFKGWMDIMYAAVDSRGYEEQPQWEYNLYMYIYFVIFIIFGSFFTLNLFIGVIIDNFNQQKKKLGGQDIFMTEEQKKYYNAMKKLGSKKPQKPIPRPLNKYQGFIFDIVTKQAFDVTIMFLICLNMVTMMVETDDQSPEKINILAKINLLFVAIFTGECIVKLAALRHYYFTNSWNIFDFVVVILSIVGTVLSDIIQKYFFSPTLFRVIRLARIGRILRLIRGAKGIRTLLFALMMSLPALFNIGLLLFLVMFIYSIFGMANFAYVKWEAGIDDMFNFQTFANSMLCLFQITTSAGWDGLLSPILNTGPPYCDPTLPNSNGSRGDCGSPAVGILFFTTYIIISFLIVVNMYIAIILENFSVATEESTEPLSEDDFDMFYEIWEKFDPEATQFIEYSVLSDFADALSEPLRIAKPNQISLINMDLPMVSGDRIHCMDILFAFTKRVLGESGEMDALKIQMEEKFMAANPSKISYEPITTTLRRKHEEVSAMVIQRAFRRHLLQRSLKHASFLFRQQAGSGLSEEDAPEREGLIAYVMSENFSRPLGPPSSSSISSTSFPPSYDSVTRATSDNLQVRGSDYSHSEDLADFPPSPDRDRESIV

| SMILES | IC50 [µM] |
| --- | --- |
| CC[C@H](C)[C@@H]1NC(=O)[C@@H]2CSSC[C@@H]3NC(=O)[C@H](CCCNC(=N)N)NC(=O)[C@H](CC(C)C)NC(=O)[C@H](CC(N)=O)NC(=O)[C@@H]4CCCN4C(=O)[C@H](CCCNC(=N)N)NC(=O)[C@H](CSSC[C@H](NC(=O)[C@@H](N)CC(=O)O)C(=O)N[C@@H](CC(C)C)C(=O)NCC(=O)N[C@@H](Cc4ccccc4)C(=O)N[C@@H](CCSC)C(=O)N[C@@H](CCCNC(=N)N)C(=O)N[C@@H](CCCCN)C(=O)N2)NC(=O)[C@H](CSSC[C@@H](C(=O)N[C@@H](CCCCN)C(=O)N[C@@H](Cc2ccc(O)cc2)C(=O)N[C@H](C(=O)N[C@@H](Cc2ccccc2)C(N)=O)C(C)C)NC(=O)[C@H](Cc2c[nH]c4ccccc24)NC(=O)[C@H](CCCCN)NC(=O)[C@H](Cc2cnc[nH]2)NC(=O)[C@H]([C@@H](C)O)NC(=O)[C@H](CCCNC(=N)N)NC(=O)[C@H](CO)NC3=O)NC(=O)[C@H](CCCCN)NC(=O)[C@H](CC(=O)O)NC(=O)[C@H](CC(N)=O)NC(=O)[C@H](CC(=O)O)NC(=O)[C@@H]2CCCN2C1=O (H-DCLGFMRKCIPDNDKCCRPNLRCSRTHKWCKYVF-NH2; disulfide 2-17, 9-23, 16-30) | > 5 |
| CC[C@H](C)[C@@H]1NC(=O)[C@@H]2CSSC[C@@H]3NC(=O)[C@H](C(C)C)NC(=O)[C@H](CC(C)C)NC(=O)[C@H](CC(N)=O)NC(=O)[C@@H]4CCCN4C(=O)[C@H](CCCNC(=N)N)NC(=O)[C@H](CSSC[C@H](NC(=O)[C@@H](N)CC(=O)O)C(=O)N[C@@H](CC(C)C)C(=O)NCC(=O)N[C@@H](Cc4ccccc4)C(=O)N[C@@H](CCSC)C(=O)N[C@@H](CCCNC(=N)N)C(=O)N[C@@H](CCCCN)C(=O)N2)NC(=O)[C@H](CSSC[C@@H](C(=O)N[C@@H](CCCCN)C(=O)N[C@@H](Cc2ccc(O)cc2)C(=O)N[C@H](C(=O)N[C@@H](Cc2ccccc2)C(=O)N[C@@H](CCC(=O)O)C(N)=O)C(C)C)NC(=O)[C@H](Cc2c[nH]c4ccccc24)NC(=O)[C@H](CCCCN)NC(=O)[C@H](Cc2c[nH]cn2)NC(=O)[C@H]([C@@H](C)O)NC(=O)[C@H](CCCNC(=N)N)NC(=O)[C@H](CO)NC3=O)NC(=O)[C@H](CCCCN)NC(=O)[C@H](CC(=O)O)NC(=O)[C@H](CC(N)=O)NC(=O)[C@H](CC(=O)O)NC(=O)[C@@H]2CCCN2C1=O | > 5 |
| CC[C@H](C)[C@@H]1NC(=O)[C@@H]2CSSC[C@@H]3NC(=O)[C@H](C(C)C)NC(=O)[C@H](CC(C)C)NC(=O)[C@H](CC(N)=O)NC(=O)[C@@H]4CCCN4C(=O)[C@H](CCCNC(=N)N)NC(=O)[C@H](CSSC[C@H](NC(=O)[C@@H](N)CC(=O)O)C(=O)N[C@@H](CC(C)C)C(=O)NCC(=O)N[C@@H](CCCNC(=N)N)C(=O)N[C@@H](CCSC)C(=O)N[C@@H](CCCNC(=N)N)C(=O)N[C@@H](CCCCN)C(=O)N2)NC(=O)[C@H](CSSC[C@@H](C(=O)N[C@@H](CCCCN)C(=O)N[C@@H](Cc2ccc(O)cc2)C(=O)N[C@H](C(=O)N[C@@H](Cc2ccccc2)C(N)=O)C(C)C)NC(=O)[C@H](Cc2c[nH]c4ccccc24)NC(=O)[C@H](CCCCN)NC(=O)[C@H](Cc2cnc[nH]2)NC(=O)[C@H]([C@@H](C)O)NC(=O)[C@H](CCCNC(=N)N)NC(=O)[C@H](CO)NC3=O)NC(=O)[C@H](CCCCN)NC(=O)[C@H](CC(=O)O)NC(=O)[C@H](CC(N)=O)NC(=O)[C@H](CC(=O)O)NC(=O)[C@@H]2CCCN2C1=O (H-DCLGRMRKCIPDNDKCCRPNLVCSRTHKWCKYVF-NH2; disulfide 2-17, 9-23, 16-30) | > 5 |
| CC[C@H](C)[C@@H]1NC(=O)[C@@H]2CSSC[C@@H]3NC(=O)[C@H](C(C)C)NC(=O)[C@H](CC(C)C)NC(=O)[C@H](CC(N)=O)NC(=O)[C@@H]4CCCN4C(=O)[C@H](CCCNC(=N)N)NC(=O)[C@H](CSSC[C@H](NC(=O)[C@@H](N)CC(=O)O)C(=O)N[C@@H](CC(C)C)C(=O)NCC(=O)N[C@@H](Cc4ccccc4)C(=O)N[C@@H](CCSC)C(=O)N[C@@H](CCCNC(=N)N)C(=O)N[C@@H](CCCCN)C(=O)N2)NC(=O)[C@H](CSSC[C@@H](C(=O)N[C@@H](CCCCN)C(=O)N[C@@H](Cc2ccc(O)cc2)C(=O)N[C@@H](CCCNC(=N)N)C(=O)N[C@@H](Cc2ccccc2)C(N)=O)NC(=O)[C@H](Cc2c[nH]c4ccccc24)NC(=O)[C@H](CCCCN)NC(=O)[C@H](Cc2cnc[nH]2)NC(=O)[C@H]([C@@H](C)O)NC(=O)[C@H](CCCNC(=N)N)NC(=O)[C@H](CO)NC3=O)NC(=O)[C@H](CCCCN)NC(=O)[C@H](CC(=O)O)NC(=O)[C@H](CC(N)=O)NC(=O)[C@H](CC(=O)O)NC(=O)[C@@H]2CCCN2C1=O (H-DCLGFMRKCIPDNDKCCRPNLVCSRTHKWCKYRF-NH2; disulfide 2-17, 9-23, 16-30) | > 5 |
| CC[C@H](C)[C@@H]1NC(=O)[C@@H]2CSSC[C@@H]3NC(=O)[C@H](C(C)C)NC(=O)[C@H](CC(C)C)NC(=O)[C@H](CC(N)=O)NC(=O)[C@@H]4CCCN4C(=O)[C@H](CCCNC(=N)N)NC(=O)[C@H](CSSC[C@H](NC(=O)[C@@H](N)CC(=O)O)C(=O)N[C@@H](CC(C)C)C(=O)NCC(=O)N[C@@H](Cc4ccccc4)C(=O)N[C@@H](CCSC)C(=O)N[C@@H](CCCNC(=N)N)C(=O)N[C@@H](CCCCN)C(=O)N2)NC(=O)[C@H](CSSC[C@@H](C(=O)N[C@@H](CCCCN)C(=O)N[C@@H](Cc2ccc(O)cc2)C(N)=O)NC(=O)[C@H](Cc2c[nH]c4ccccc24)NC(=O)[C@H](CCCCN)NC(=O)[C@H](Cc2cnc[nH]2)NC(=O)[C@H]([C@@H](C)O)NC(=O)[C@H](CCCNC(=N)N)NC(=O)[C@H](CO)NC3=O)NC(=O)[C@H](CCCCN)NC(=O)[C@H](CC(=O)O)NC(=O)[C@H](CC(N)=O)NC(=O)[C@H](CC(=O)O)NC(=O)[C@@H]2CCCN2C1=O (H-DCLGFMRKCIPDNDKCCRPNLVCSRTHKWCKY-NH2; disulfide 2-17, 9-23, 16-30) | > 5 |

same assay, conditions: hek293

| SMILES | IC50 [µM] |
| --- | --- |
| CC[C@H](C)[C@@H]1NC(=O)[C@@H]2CSSC[C@@H]3NC(=O)[C@H](C(C)C)NC(=O)[C@H](CC(C)C)NC(=O)[C@H](CC(N)=O)NC(=O)[C@@H]4CCCN4C(=O)[C@H](CCCNC(=N)N)NC(=O)[C@H](CSSC[C@H](NC(=O)[C@@H](N)CC(=O)O)C(=O)N[C@@H](CC(C)C)C(=O)NCC(=O)N[C@@H](Cc4ccccc4)C(=O)N[C@@H](CCSC)C(=O)N[C@@H](CCCNC(=N)N)C(=O)N[C@@H](CCCCN)C(=O)N2)NC(=O)[C@H](CSSC[C@@H](C(=O)N[C@@H](CCCCN)C(=O)N[C@@H](Cc2ccc(O)cc2)C(=O)N[C@H](C(=O)N[C@@H](Cc2ccccc2)C(=O)O)C(C)C)NC(=O)[C@H](Cc2c[nH]c4ccccc24)NC(=O)[C@H](CCCCN)NC(=O)[C@H](Cc2cnc[nH]2)NC(=O)[C@H]([C@@H](C)O)NC(=O)[C@H](CCCNC(=N)N)NC(=O)[C@H](CO)NC3=O)NC(=O)[C@H](CCCCN)NC(=O)[C@H](CC(=O)O)NC(=O)[C@H](CC(N)=O)NC(=O)[C@H](CC(=O)O)NC(=O)[C@@H]2CCCN2C1=O (stereo in doubt; 158) | > 5 |

— ChEMBL document CHEMBL3797186, “Single Residue Substitutions That Confer Voltage-Gated Sodium Ion Channel Subtype Selectivity in the NaV1.7 Inhibitory Peptide GpTx-1” (J Med Chem, 2016)
